Test results taken from ChEMBL document CHEMBL4138257, “Long-Lasting and Fast-Acting in Vivo Efficacious Antiplasmodial Azepanylcarbazole Amino Alcohol” (ACS Med Chem Lett, 2017).
Values after ≈ are worked out from the molar mass of the structure shown. Each block holds one compound with its values, some of them ahead of it. Active and inactive are the calls of the source. The rule behind the calls is not given here.

How the values were obtained:
Plasmodium falciparum [1] = assay: Antiplasmodial activity against Plasmodium falciparum 3D7 infected in human erythrocytes engrafted in NOD-SCID IL-2Rgamma null mouse assessed as reduction in blood parasitemia administered as single dose via oral gavage […] by flow cytometry; assay type: functional; settings: 3D7, po
How it was run: (§1)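 SCID mice engrafted with human erythrocytes, infected with P. falciparum 3D7; single oral dose of 1, 3, 10 or 30 mg·kg-1 given day 3 after infection. Parasitemia measured by flow cytometry, lower limit of quantification 0.01; vehicle group n=3; chloroquine positive control. ED90 and AUC_ED90 are taken as the reduction at day 7 after infection versus vehicle-treated mice.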

[2] = Ratio of EC50 for Plasmodium falciparum D6 infected in human erythrocytes to EC50 for Plasmodium falciparum NF54 infected in human erythrocytes; assay type: functional
Plasmodium falciparum [3] = assay: Antiplasmodial activity against Plasmodium falciparum HB3 infected in human erythrocytes after 72 hrs by [3H]-hypoxanthine incorporation assay; assay type: functional, organism-based
[4] = Ratio of EC50 for Plasmodium falciparum K1 infected in human erythrocytes to EC50 for Plasmodium falciparum NF54 infected in human erythrocytes; assay type: functional
Plasmodium falciparum [5] = assay: Antiplasmodial activity against Plasmodium falciparum V1/S infected in human erythrocytes after 72 hrs by [3H]-hypoxanthine incorporation assay; assay type: functional, organism-based
[6] = Ratio of drug uptake in mouse blood to plasma; assay type: ADME; settings: blood and plasma
[7] = Stability in human hepatocytes assessed as parent compound remaining after 5 hrs; assay type: ADME, cell-based, Hepatocyte; settings: read-out: Stability
How it was run: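 Human hepatocyte incubation extended to 5 h; parent remaining and metabolite formation assessed.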

Plasmodium falciparum [8] = assay: Antiplasmodial activity against Plasmodium falciparum 3D7 infected in human erythrocytes engrafted in NOD-SCID IL-2Rgamma null mouse assessed as reduction in peripheral blood parasitemia administered as single dose via oral gavage measured on […] by flow cytometry; assay type: functional, organism-based; how it was run: as §1
[9] = Oral bioavailability in dog at 0.5 mg/kg measured for 14 days; assay type: ADME, organism-based, Canis lupus familiaris; settings: in vivo
[10] = Half life in CD1 mouse at 0.5 mg/kg, po measured for 14 days; assay type: ADME, organism-based; settings: in vivo
How it was run: (§2)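 Single po administration, mouse dose 0.5 mg·kg-1; plasma concentrations followed to obtain Cmax time and half-life. Bioavailability derived against single iv dosing.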

[11] = Cmax in NOD-SCID IL-2Rgamma null mouse at 10 mg/kg measured up to 5 days; assay type: ADME, organism-based; design: dose 10 mg/kg; settings: in vivo
Plasmodium falciparum [12] = assay: Antiplasmodial activity against Plasmodium falciparum 3D7A infected in red blood cells assessed as log reduction in parasite viability at 10 times EC50 after 48 hrs by [3H]-hypoxanthine incorporation assay; assay type: functional
How it was run: (§3)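 In vitro parasite reduction ratio (PRR) assay on P. falciparum 3D7A-infected erythrocytes exposed to drug at 10× or 3× EC50. Viability of treated parasites was measured by limiting serial dilution followed by monitoring of re-growth. Killing was expressed as log-unit reduction in viable parasites after 48 h.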

[13] = Ratio of EC50 for Plasmodium falciparum FCB infected in human erythrocytes to EC50 for Plasmodium falciparum NF54 infected in human erythrocytes; assay type: functional
[14] = Oral bioavailability in CD1 mouse at 0.5 mg/kg measured for 14 days; assay type: ADME, organism-based; settings: in vivo; how it was run: as §2
[15] = Half life in rat at 0.5 mg/kg, po measured for 14 days; assay type: ADME, organism-based; settings: in vivo
Plasmodium falciparum [16] = assay: Antiplasmodial activity against Plasmodium falciparum 3D7A infected in red blood cells assessed as log reduction in parasite viability at 3 times EC50 after 48 hrs by [3H]-hypoxanthine incorporation assay; assay type: functional; how it was run: as §3
Plasmodium falciparum [17] = assay: Antiplasmodial activity against Plasmodium falciparum TM90C2B infected in human erythrocytes after 72 hrs by [3H]-hypoxanthine incorporation assay; assay type: functional, organism-based
[18] = Kinetic solubility of the compound in PBS at pH 7.4 after 24 hrs by HPLC analysis; assay type: physicochemical; settings: read-out: Kinetic_solubility
[19] = Intrinsic clearance in mouse microsomes assessed per mg protein; assay type: ADME, Microsome
[20] = Intrinsic clearance in dog microsomes assessed per mg protein; assay type: ADME, Canis lupus familiaris, Microsome
[21] = Fraction unbound in human plasma at 1000 ng/mL by LC-MS analysis; assay type: ADME, cell-free
[22] = Dissociation constant, pKa of the compound at pH 1.5; assay type: physicochemical
Plasmodium falciparum [23] = assay: Antiplasmodial activity against Plasmodium falciparum 3D7 infected in human erythrocytes engrafted in NOD-SCID IL-2Rgamma null mouse assessed as reduction in blood parasitemia at 10 to 30 mg/kg, po administered as single dose via gavage measured on day 4 post treatment by flow cytometry; assay type: functional, organism-based
How it was run: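 Human-erythrocyte-engrafted SCID mice infected with P. falciparum 3D7 received one oral dose (1, 3, 10 or 30 mg·kg-1) on day 3 post-infection. Parasitemia was followed by flow cytometry, with a quantification limit of 0.01; vehicle controls n=3.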

Plasmodium falciparum [24] = assay: Antiplasmodial activity against Plasmodium falciparum K1 infected in human erythrocytes after 72 hrs by [3H]-hypoxanthine incorporation assay; assay type: functional, organism-based
[25] = Protein binding in brain (unknown origin); assay type: ADME, tissue-based; settings: read-out: PB
Plasmodium falciparum [26] = assay: Antiplasmodial activity against schizont stage of Plasmodium falciparum 3D7A infected in red blood cells assessed as reduction in parasite viability at 3 to 10 times EC50 after 48 hrs by [3H]-hypoxanthine incorporation assay relative to ring stage; assay type: functional
[27] = Clearance in dog at 0.2 mg/kg, iv measured for 14 days; assay type: ADME, organism-based, Canis lupus familiaris; settings: in vivo
How it was run: (§4)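 Single iv administration, mouse dose 0.2 mg·kg-1. CL reported in L/h/kg and as % liver blood flow; Vss in L/kg.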

[28] = Fraction unbound in dog plasma at 1000 ng/mL by LC-MS analysis; assay type: ADME, cell-free, Canis lupus familiaris
[29] = Intrinsic clearance in monkey microsomes assessed per mg protein; assay type: ADME, Macaca mulatta, Microsome; settings: rhesus monkey
[30] = molecular target: Voltage-gated inwardly rectifying potassium channel KCNH2 (Homo sapiens, UniProt Q12809); assay: Inhibition of human ERG
Sequence of Voltage-gated inwardly rectifying potassium channel KCNH2 (Q12809 whole entry): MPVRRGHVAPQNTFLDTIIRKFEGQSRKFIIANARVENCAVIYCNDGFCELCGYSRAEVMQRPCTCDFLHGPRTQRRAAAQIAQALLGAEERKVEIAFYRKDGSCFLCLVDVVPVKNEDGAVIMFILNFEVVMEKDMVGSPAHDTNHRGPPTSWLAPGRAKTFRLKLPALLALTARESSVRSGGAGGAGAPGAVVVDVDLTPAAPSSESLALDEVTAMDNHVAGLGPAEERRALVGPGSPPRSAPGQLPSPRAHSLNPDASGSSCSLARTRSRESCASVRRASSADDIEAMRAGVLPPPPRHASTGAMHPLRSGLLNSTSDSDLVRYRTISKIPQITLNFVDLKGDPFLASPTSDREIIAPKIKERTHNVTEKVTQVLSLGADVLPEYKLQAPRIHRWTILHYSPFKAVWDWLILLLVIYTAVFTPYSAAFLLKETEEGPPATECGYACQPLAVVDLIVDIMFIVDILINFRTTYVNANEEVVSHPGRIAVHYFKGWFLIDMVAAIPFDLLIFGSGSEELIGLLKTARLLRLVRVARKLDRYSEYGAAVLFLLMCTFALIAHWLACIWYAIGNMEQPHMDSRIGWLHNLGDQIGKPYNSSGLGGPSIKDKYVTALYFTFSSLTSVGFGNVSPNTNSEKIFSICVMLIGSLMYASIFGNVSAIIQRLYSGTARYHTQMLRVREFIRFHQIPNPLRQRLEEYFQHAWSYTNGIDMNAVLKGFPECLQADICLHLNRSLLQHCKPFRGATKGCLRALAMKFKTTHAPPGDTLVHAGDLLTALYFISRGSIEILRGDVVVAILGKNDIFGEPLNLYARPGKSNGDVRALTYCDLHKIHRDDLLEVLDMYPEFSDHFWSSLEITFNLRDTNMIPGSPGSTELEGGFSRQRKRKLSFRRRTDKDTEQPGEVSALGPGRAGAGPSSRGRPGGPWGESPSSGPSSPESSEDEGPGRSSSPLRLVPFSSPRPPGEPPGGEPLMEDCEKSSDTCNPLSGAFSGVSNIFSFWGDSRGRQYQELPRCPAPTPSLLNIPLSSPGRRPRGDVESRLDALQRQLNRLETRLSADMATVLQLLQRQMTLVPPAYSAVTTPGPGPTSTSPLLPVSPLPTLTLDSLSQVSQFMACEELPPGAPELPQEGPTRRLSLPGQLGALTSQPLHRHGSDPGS

[31] = Ratio of EC50 for Plasmodium falciparum 7G8 infected in human erythrocytes to EC50 for Plasmodium falciparum NF54 infected in human erythrocytes; assay type: functional
Plasmodium falciparum [32] = assay: Antiplasmodial activity against Plasmodium falciparum 7G8 infected in human erythrocytes after 72 hrs by [3H]-hypoxanthine incorporation assay; assay type: functional, organism-based
[33] = Ratio of drug uptake in human blood to plasma; assay type: ADME; settings: blood and plasma
[34] = Lipophilicity, log P of the compound; assay type: physicochemical; settings: octanol/water
[35] = Efflux ratio of apparent permeability from basolateral to apical side over apical to basolateral side in human Caco2 cells at 20 uM after 4 hrs in presence of human plasma by LC-MS analysis; assay type: ADME, cell-based; settings: Caco-2
How it was run: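 Caco-2 permeability was run with human plasma on both donor and acceptor sides to reduce non-specific binding. Apparent permeability (Papp, ×10^-6 cm/s) was corrected for the unbound concentration, and an efflux ratio was reported.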

[36] = Apparent permeability of the compound in human Caco2 cells at 20 uM after 4 hrs in presence of human plasma by LC-MS analysis; assay type: ADME, cell-based; settings: Caco-2
How it was run: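 Caco-2 permeability measured with human plasma in both donor and acceptor compartments to reduce non-specific binding. Papp corrected for the unbound concentration under these conditions; efflux ratio also reported.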

[37] = Volume of distribution at steady state in CD1 mouse at 0.2 mg/kg, iv measured for 14 days; assay type: ADME, organism-based; settings: in vivo, read-out: Vdss; how it was run: as §4
[38] = Half life in dog at 0.5 mg/kg, po measured for 14 days; assay type: ADME, organism-based, Canis lupus familiaris; settings: in vivo; how it was run: as §2
[39] = Oral bioavailability in rat at 0.5 mg/kg measured for 14 days; assay type: ADME, organism-based; settings: in vivo
[40] = Kinetic solubility of the compound in FeSSIF at pH 5 after 24 hrs by HPLC analysis; assay type: physicochemical; settings: read-out: Kinetic_solubility
Plasmodium falciparum [41] = assay: Antiplasmodial activity against Plasmodium falciparum Dd2 infected in human erythrocytes after 72 hrs by [3H]-hypoxanthine incorporation assay; assay type: functional, organism-based
[42] = Ratio of EC50 for Plasmodium falciparum HB3 infected in human erythrocytes to EC50 for Plasmodium falciparum NF54 infected in human erythrocytes; assay type: functional
[43] = Intrinsic clearance in rat microsomes assessed per mg protein; assay type: ADME, Microsome
Plasmodium falciparum [44] = assay: Antiplasmodial activity against Plasmodium falciparum 3D7A infected in red blood cells at 2 times EC90; assay type: functional, organism-based
[45] = Intrinsic clearance in human microsomes assessed per mg protein; assay type: ADME, Microsome
[46] = Octanol-phosphate buffer partition co-efficient, log D of the compound at pH 7.4 after 1 hr by HPLC analysis; assay type: physicochemical
Plasmodium falciparum [47] = assay: Antiplasmodial activity against Plasmodium falciparum NF54 infected in human erythrocytes after 72 hrs by [3H]-hypoxanthine incorporation assay; assay type: functional, organism-based
[48] = Kinetic solubility of the compound in FaSSIF at pH 6.5 after 24 hrs by HPLC analysis; assay type: physicochemical; settings: read-out: Kinetic_solubility
[49] = Ratio of EC50 for Plasmodium falciparum V1/S infected in human erythrocytes to EC50 for Plasmodium falciparum NF54 infected in human erythrocytes; assay type: functional
[50] = Clearance in CD1 mouse at 0.2 mg/kg, iv measured for 14 days; assay type: ADME, organism-based; settings: in vivo; how it was run: as §4
Plasmodium falciparum [51] = assay: Ratio of EC90 for Plasmodium falciparum NF54 infected in human erythrocytes to EC50 for Plasmodium falciparum NF54 infected in human erythrocytes; assay type: functional
[52] = Fraction unbound in mouse plasma at 1000 ng/mL by LC-MS analysis; assay type: ADME, cell-free
[53] = Tmax in CD1 mouse at 0.5 mg/kg, po measured for 14 days; assay type: ADME, organism-based; settings: in vivo; how it was run: as §2
[54] = Ratio of EC50 for Plasmodium falciparum Dd2 infected in human erythrocytes to EC50 for Plasmodium falciparum NF54 infected in human erythrocytes; assay type: functional
[55] = Fraction unbound in rat plasma at 1000 ng/mL by LC-MS analysis; assay type: ADME, cell-free
Plasmodium falciparum [56] = assay: Antiplasmodial activity against Plasmodium falciparum D6 infected in human erythrocytes after 72 hrs by [3H]-hypoxanthine incorporation assay; assay type: functional, organism-based
[57] = Ratio of EC50 for Plasmodium falciparum TM90C2B infected in human erythrocytes to EC50 for Plasmodium falciparum NF54 infected in human erythrocytes; assay type: functional
Plasmodium falciparum [58] = assay: Antiplasmodial activity against Plasmodium falciparum FCB infected in human erythrocytes after 72 hrs by [3H]-hypoxanthine incorporation assay; assay type: functional, organism-based

SMILES: CCN(CC)CCCC(C)Nc1ccnc2cc(Cl)ccc12 (stereo unspecified) [CHLOROQUINE]
ED50 (Plasmodium falciparum [1]): 2.8 mg/kg

EC50 (Plasmodium falciparum [3]): 2.1 nM
EC50 (Plasmodium falciparum [5]): 1.3 nM
blood plasma ratio [6]: 1.6
remaining at 5 h [7]: 96%
bioavailability [9]: 100%
half-life [10]: 86 h
Cmax [11]: 1000 nM
bioavailability [14]: 97%
half-life [15]: 160 h
EC50 (Plasmodium falciparum [17]): 3 nM
solubility kinetic at 24 h [18]: 1.5 µg/mL (≈ 3.6 µM)
microsomal CLint [19]: < 10 µL/min/mg
microsomal CLint [20]: < 10 µL/min/mg
fraction unbound at 1000 ng/mL [21]: 0.035
pKa [22]: 8.05
EC50 (Plasmodium falciparum [24]): 0.7 nM
fraction unbound [25]: < 0.001
clearance [27]: 2.98 mL/min/kg
fraction unbound at 1000 ng/mL [28]: 0.013
microsomal CLint [29]: < 10 µL/min/mg
EC50 (Plasmodium falciparum [32]): 0.4 nM
blood plasma ratio [33]: 1.5
logP [34]: 4.6
efflux ratio at 4 h, 20 µM [35]: 0.8
Papp at 4 h, 20 µM [36]: 120 ×10⁻⁶ cm/s
Vd [37]: 10 L/kg
half-life [38]: 69 h
bioavailability [39]: 72%
solubility kinetic at 24 h [40]: 83.5 µg/mL (≈ 201 µM)
EC50 (Plasmodium falciparum [41]): 3.2 nM
microsomal CLint [43]: < 10 µL/min/mg
microsomal CLint [45]: < 10 µL/min/mg
logD at 1 h [46]: 4.1
EC50 (Plasmodium falciparum [47]; Plasmodium falciparum, NF54): 2.4 nM
solubility kinetic at 24 h [48]: 10 µg/mL (≈ 24 µM)
clearance [50]: 2.6 mL/min/kg
fraction unbound at 1000 ng/mL [52]: 0.026
Tmax [53]: 6 h
fraction unbound at 1000 ng/mL [55]: 0.025
EC50 (Plasmodium falciparum [56]): 3.4 nM
EC50 (Plasmodium falciparum [58]): 3 nM
SMILES: O[C@H]1CNCCC[C@@H]1n1c2ccc(C(F)(F)F)cc2c2cc(C(F)(F)F)ccc21
ED90 (Plasmodium falciparum [1]): 3.6 mg/kg
Ratio EC50 [2]: 1.4
Ratio EC50 [4]: 0.3
AUCED90 (Plasmodium falciparum [8]): 2.2 µg.hr/ml/day
FC (Plasmodium falciparum [12]): 4.8
Ratio EC50 [13]: 1.3
FC (Plasmodium falciparum [16]): 4.5
Activity (Plasmodium falciparum [23]): Active
fold change (FC) (Plasmodium falciparum [26]): 2
IC50 [30]: 1180 nM
Ratio EC50 [31]: 0.2
Ratio EC50 [42]: 0.9
Activity (Plasmodium falciparum [44]): Active
fEC50 (Plasmodium falciparum [47]): 0.17 nM
Ratio EC50 [49]: 0.5
fold change (FC) (Plasmodium falciparum [51]): 2
Ratio EC50 [54]: 1.3
Ratio EC50 [57]: 1.2

pKa [22]: 8.05
SMILES: C1CCCNCC1 [AZEPANE]
